Test results published in ChEMBL document CHEMBL1150643, “Bioactive constituents of Cedrelopsis microfoliata” (J Nat Prod, 2002).
Converted amounts (≈) assume the structure as drawn.

Assays:
[1] = molecular target: Estrogen receptor beta (Homo sapiens) (UniProt Q92731); experiment: Agonist activity at ERbeta expressed in human HEK293 cells assessed as induction of estrogenic response at 10 to 100 ug/mL by luciferase reporter gene assay relative to 17beta estradiol; assay type: functional, cell-based
[2] = molecular target: T1, Estrogen receptor (Homo sapiens) (UniProt P03372); experiment: Agonist activity at ERalpha expressed in human HEK293 cells assessed as induction of estrogenic response at 10 to 100 ug/mL by luciferase reporter gene assay relative to 17beta estradiol; assay type: functional, cell-based
T1 sequence (whole entry): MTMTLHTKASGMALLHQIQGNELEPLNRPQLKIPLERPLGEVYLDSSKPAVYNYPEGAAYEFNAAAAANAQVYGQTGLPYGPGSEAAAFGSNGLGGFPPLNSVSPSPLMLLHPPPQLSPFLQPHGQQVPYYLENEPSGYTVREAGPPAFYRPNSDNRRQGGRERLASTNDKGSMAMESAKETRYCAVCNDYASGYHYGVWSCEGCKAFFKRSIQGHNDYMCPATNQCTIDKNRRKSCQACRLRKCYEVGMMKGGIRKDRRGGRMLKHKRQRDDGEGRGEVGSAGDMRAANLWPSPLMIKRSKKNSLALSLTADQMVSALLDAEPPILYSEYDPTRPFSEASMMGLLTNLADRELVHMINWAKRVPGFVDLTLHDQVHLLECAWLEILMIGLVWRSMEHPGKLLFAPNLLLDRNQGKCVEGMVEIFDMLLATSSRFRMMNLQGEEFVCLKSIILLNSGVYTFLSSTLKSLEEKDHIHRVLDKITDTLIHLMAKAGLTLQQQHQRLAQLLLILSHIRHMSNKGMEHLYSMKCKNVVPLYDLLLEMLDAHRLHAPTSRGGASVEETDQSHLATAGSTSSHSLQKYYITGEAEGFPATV

[3] = Superoxide scavenging activity by chemiluminescence assay
Procedure, shortened: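 Cell-free xanthine oxidase system in PBS pH 7.4 with a serial dilution of sample. Added hypoxanthine (final 1 mM), lucigenin (0.1 mM), and either buffer or SOD (10 U/mL); started with xanthine oxidase (10 mU/mL). Chemiluminescence read each minute for 15 min. Activity taken from the SOD-inhibitable signal. Uric acid formation at 290 nm checked for direct xanthine oxidase effects.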

[4] = Inhibition of luminol-induced chemiluminescence of reactive oxygen metabolites in opsonized zymosan-induced human PMNC by chemiluminescence assay; assay type: functional
Procedure, shortened: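 PMNs from buffy coats of healthy volunteers, isolated on Ficoll-Hypaque and suspended in HBSS. Cells were mixed with a dilution range of sample plus luminol (0.1 mM), then activated with human-serum-opsonized zymosan (0.8 mg/mL). Luminescence read every 2 min over 30 min. Inhibition calculated from maximum peak levels against a control of cells, luminol and buffer.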

Sequence of Estrogen receptor beta (Homo sapiens) (Q92731 whole entry): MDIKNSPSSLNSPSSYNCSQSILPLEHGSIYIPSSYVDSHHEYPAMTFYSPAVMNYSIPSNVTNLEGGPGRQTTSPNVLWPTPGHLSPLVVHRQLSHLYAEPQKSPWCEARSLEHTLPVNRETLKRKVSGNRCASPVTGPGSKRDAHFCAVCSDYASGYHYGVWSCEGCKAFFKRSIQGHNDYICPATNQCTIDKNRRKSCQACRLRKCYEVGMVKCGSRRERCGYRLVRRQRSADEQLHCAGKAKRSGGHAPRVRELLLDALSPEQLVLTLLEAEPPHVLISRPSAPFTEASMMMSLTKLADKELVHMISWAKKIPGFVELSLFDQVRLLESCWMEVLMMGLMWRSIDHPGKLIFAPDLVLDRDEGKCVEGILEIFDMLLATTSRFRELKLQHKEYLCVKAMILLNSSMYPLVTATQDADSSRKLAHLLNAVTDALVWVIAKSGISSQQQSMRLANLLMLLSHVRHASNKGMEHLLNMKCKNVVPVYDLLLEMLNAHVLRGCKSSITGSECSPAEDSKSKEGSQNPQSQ

Row | Activity [1] [%] | Activity [2] [%] | IC50 [3] [mg/L] | IC50 [4] [mg/L] | Compound
1 | 20 | 20 |  |  | COc1c(O)c(CC=C(C)C)c(O)c2c1O[C@@H](c1ccccc1)CC2=O
2 | 20 | 20 | 3 (≈ 8.46 µM) | 3.2 | COc1c(O)c(CC=C(C)C)c2c(c1O)C(=O)C[C@@H](c1ccccc1)O2 [AGRANDOL]
3 | 20 | 20 | 0.2 (≈ 0.819 µM) | 13 | CC1(C)C=Cc2c(c(O)cc3oc(=O)ccc23)O1 [CEDRECOUMARIN A]
4 |  |  | 3 (≈ 6.84 µM) | 4 | CO[C@]1(CC=C(C)C)C(=O)[C@@](O)(C(=O)/C=C/c2ccccc2)C(=O)C(CC=C(C)C)=C1O [MICROFOLIAN]
